Assay results: ChEMBL document CHEMBL1139010, “Synthesis and SAR studies of 2-oxoquinoline derivatives as CB2 receptor inverse agonists” (J Med Chem, 2006)

Tests used:
Cannabinoid receptor 2 [1] = biological target: T1, Cannabinoid receptor 2 (Homo sapiens, UniProt P34972); test: Inhibition of [35S]GTP-gamma-S binding to human CB2 receptor expressed in CHO cells; type: functional, cell-based
[2] = biological target: Cannabinoid receptor 1 (Rattus norvegicus) (UniProt P20272); test: […] activity at HU210-induced CB1 receptor in rat cerebellar membrane at 1 uM; type: functional, cell membranes; details: Cerebellum
Procedure, shortened: (§1)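 [³⁵S]GTPγS binding in rat cerebellar membranes, measuring block of the CB1 response to 10 nM HU-210 by ligand at 1 µM and 10 µM. Ligand alone was also tested at 10 µM for agonism. Values are means of at least three independent experiments run in duplicate, with SEM as the variability.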

Cannabinoid receptor 2 [3] = biological target: T1, Cannabinoid receptor 2; test: Inhibition of [35S]GTP-gamma-S binding to human CB2 receptor expressed in CHO cells relative to SR-144528; type: functional, cell-based
Procedure, shortened: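 Membranes from CHO cells stably expressing hCB2 (Bmax 20.4 pmol/mg; cultured with 100 µg/mL G-418). Each incubation held 5 µg protein in 55 mM Tris-HCl pH 7.4 with 1.1 mM EDTA, 100 mM NaCl, 5 mM MgCl₂, 0.5% BSA, 11 µM GDP and about 150 pM [³⁵S]GTPγS. Ligands were added in 1% ethanol or 0.5% DMSO (final). Inhibition of basal binding was expressed against 1 µM SR144528 (Imax). At least three experiments were run in duplicate, reported as mean and SEM.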

[4] = biological target: Cannabinoid receptor 1 (Rattus norvegicus) (UniProt P20272); test: […] activity at HU210-induced CB1 receptor in rat cerebellar membrane at 10 uM; type: functional, cell membranes; details: Cerebellum; procedure, shortened: as §1

Chain of Cannabinoid receptor 1 (Rattus norvegicus) (P20272 whole entry): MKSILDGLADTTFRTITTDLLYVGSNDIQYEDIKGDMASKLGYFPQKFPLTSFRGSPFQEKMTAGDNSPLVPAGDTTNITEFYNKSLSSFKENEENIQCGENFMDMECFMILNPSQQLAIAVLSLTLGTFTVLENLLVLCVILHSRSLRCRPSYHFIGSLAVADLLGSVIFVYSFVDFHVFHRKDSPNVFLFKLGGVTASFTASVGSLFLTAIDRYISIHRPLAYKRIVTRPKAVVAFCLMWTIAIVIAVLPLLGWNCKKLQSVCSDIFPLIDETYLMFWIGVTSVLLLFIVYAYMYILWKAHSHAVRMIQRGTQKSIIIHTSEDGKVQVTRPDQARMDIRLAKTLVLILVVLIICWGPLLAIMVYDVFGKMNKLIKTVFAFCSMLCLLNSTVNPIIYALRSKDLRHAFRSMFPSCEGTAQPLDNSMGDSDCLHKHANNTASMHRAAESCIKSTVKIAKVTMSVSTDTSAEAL
T1 sequence (P34972 whole entry): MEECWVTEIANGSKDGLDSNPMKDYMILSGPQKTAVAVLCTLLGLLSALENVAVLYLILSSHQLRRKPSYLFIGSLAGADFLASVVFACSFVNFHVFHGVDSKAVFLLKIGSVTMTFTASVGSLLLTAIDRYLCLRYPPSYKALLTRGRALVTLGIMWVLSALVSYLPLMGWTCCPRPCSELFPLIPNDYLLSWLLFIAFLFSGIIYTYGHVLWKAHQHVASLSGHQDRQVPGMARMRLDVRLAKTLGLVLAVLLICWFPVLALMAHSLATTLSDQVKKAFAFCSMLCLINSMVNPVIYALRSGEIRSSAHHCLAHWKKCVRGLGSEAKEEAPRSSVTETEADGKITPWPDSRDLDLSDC

Row | Structure (SMILES) | IC50 (Cannabinoid receptor 2 [1]) [nM] | Activity [2] [%] | Imax (Cannabinoid receptor 2 [3]) [%] | Activity [4] [%]
1 | CCCCCOc1c(OC)ccc2cc(C(=O)NCCc3ccc(Cl)cc3)c(=O)[nH]c12 | 5.01 | 95 | 104 | 64
2 | CCCCCOc1c(OC)ccc2cc(C(=O)NCc3ccc(O)c(O)c3)c(=O)[nH]c12 | 3980 |  |  | 
3 | CCCCCOc1c(OC)ccc2cc(C(=O)NCCc3ccc([N+](=O)[O-])cc3)c(=O)[nH]c12 | 100 |  |  | 
4 | CCCCCOc1c(OC)ccc2cc(C(=O)NCCc3ccc(N)cc3)c(O)nc12 |  | 91 | 97 | 74
5 | CCCCCOc1c(OC)ccc2cc(C(=O)NCCc3ccc(O)cc3)c(O)nc12 |  | 92 | 90 | 68
6 | CCCCCOc1c(OC)ccc2cc(C(=O)NCc3ccccc3)c(O)nc12 | 63.1 | 94 | 75 | 79
7 | CCCCCOc1c(OC)ccc2cc(C(=O)NCCc3ccc(O)cc3)c(=O)[nH]c12 | 10 |  |  | 
8 | CCCCCOc1c(OC)ccc2cc(C(=O)NCCc3ccc(O)c(O)c3)c(O)nc12 | 398 | 93 | 93 | 63
9 | CCCCCOc1c(OC)ccc2cc(C(=O)NCCCc3ccccc3)c(=O)[nH]c12 | 0.794 | 98 | 82 | 59
10 | CCCCCOc1c(OC)ccc2cc(C(=O)NCCc3ccc([N+](=O)[O-])cc3)c(O)nc12 |  | 87 | 61 | 65
11 | CCCCCOc1c(OC)ccc2cc(C(=O)NCCc3ccc(N)cc3)c(=O)[nH]c12 | 3.16 |  |  | 
12 | Cc1ccc(Cn2nc(C(=O)NC3C4(C)CCC(C4)C3(C)C)cc2-c2ccc(Cl)c(C)c2)cc1 (centres undefined) |  | 77 | 100 | 53
13 | CCCCCOc1c(OC)ccc2cc(C(=O)Nc3ccccc3N)c(=O)[nH]c12 | 12.6 |  |  | 
14 | CCCCCOc1c(OC)ccc2cc(C(=O)NCCc3c[nH]c4ccccc34)c(O)nc12 | 25.1 | 94 | 79 | 72
15 | CCCCCOc1c(OC)ccc2cc(NC(=O)Cc3ccc4c(c3)OCO4)c(O)nc12 |  | 93 | 60 | 75
16 | CCCCCOc1c(OC)ccc2cc(C(=O)NCc3ccc(O)c(O)c3)c(O)nc12 |  | 93 | 124 | 85
17 | CCCCCOc1c(OC)ccc2cc(NC(=O)Cc3ccc4c(c3)OCO4)c(=O)[nH]c12 | 20 |  |  | 
18 | CCCCCOc1c(OC)ccc2cc(C(=O)NCCc3ccccc3)c(=O)[nH]c12 | 0.631 | 87 | 76 | 61
19 | CCCCCOc1c(OC)ccc2cc(C(=O)NCc3ccc4c(c3)OCO4)c(=O)[nH]c12 |  | 94 | 80 | 78
20 | CCCCCOc1c(OC)ccc2cc(C(=O)Nc3ccccc3N)c(O)nc12 |  | 87 | 82 | 82
